Results from different studies.
Compare with care: the assays were run in different laboratories.
Target: Serine/threonine-protein kinase WNK1 (WNK1, Homo sapiens, UniProt Q9H4A3)

For `Cc1cnn2ncc(-c3ccnc(N(C)C)n3)c2c1`, the remaining binding was 94% (binding; 1 µM).
The remaining binding of `CNC(=O)[C@@H]1CC[C@@H](n2c(-c3ccc4cnccc4c3)nc3ccc(C(=O)NCc4cccc(C(N)=O)c4)cc32)C1` is reported as 100% (binding, competition with immobilised ligand; 1 µM).
`C[C@H]1CCN(c2nccc(-c3cnn4ncccc34)n2)C1` gave a remaining binding of 91% (binding; 1 µM).
The remaining binding of `c1cncc(-c2cccc(Nc3nccc(NC4CCCCC4)n3)c2)c1` is reported as 87% (binding, competition with immobilised ligand; 10 µM).
For `O=C(NCC1CCOCC1)c1n[nH]cc1NC(=O)c1c(F)cccc1F`, the remaining binding was 100% (binding, competition with immobilised ligand; 1 µM).
For `CN(C)c1nccc(-c2cnn3ncccc23)n1`, the remaining binding was 100% (binding; 1 µM).
For `FC(F)(F)Oc1cccc(-c2cnc3ccc(-c4ccncc4)nn23)c1`, the remaining binding was 79% (binding, competition with immobilised ligand; 5 µM).
The remaining binding of `CC(C)CC(=O)N1CCc2nc(-c3ccc(Br)cc3)nc(N(C)Cc3ccccc3)c2C1` is reported as 100% (cell-free assay, competition with immobilised ligand; 0.1 µM).
The remaining binding of `c1cnn2ncc(-c3ccnc(N4CCC45COC5)n3)c2c1` is reported as 100% (binding; 1 µM).
The remaining binding of `CS(=O)(=O)N1CCCC(NC(=O)[C@H](CCC2CCCCC2)NC(=O)c2ccc(CNC(=O)c3cnc4ccccn34)cc2)C1` (stereo partly shown) is reported as 99% (cell-free assay, competition with immobilised ligand; 0.1 µM).
With `O=C(NCCCN1CCOCC1)c1ccc(Nc2nccc(-c3cc4ccccc4s3)n2)cc1` the remaining binding was 98% (binding, competition with immobilised ligand; 1 µM).
For `Cc1nccc(COC(=O)N2C[C@@H]3[C@@H](CNC(=O)c4ccc5[nH]nnc5c4)[C@@H]3C2)n1`, the remaining binding was 86% (cell-free assay, competition with immobilised ligand; 1 µM).
With `CN(CCCC(F)(F)F)c1nccc(-c2cnn3ncccc23)n1` the remaining binding was 100% (binding; 1 µM).
For `NS(=O)(=O)c1cc(NC(=O)C2(c3ccccc3Cl)CC2)ccc1Oc1cccc(Cl)c1`, the remaining binding was 88% (cell-free assay, competition with immobilised ligand; 1 µM).
With `COc1ncc2cc3ccccc3nc2c1C#N` the remaining binding was 95% (cell-free assay, competition with immobilised ligand; 5 µM).
With `Cc1cc(-n2nc(Cc3cc(F)cc(C(F)(F)F)c3)nc2C)ccc1C(N)=O` the remaining binding was 100% (cell-free assay, competition with immobilised ligand; 1 µM).
For `COc1cnc(Nc2cccc(S(N)(=O)=O)c2)nc1N1CCN(c2ccccc2)CC1`, the remaining binding was 88% (binding, competition with immobilised ligand; 1 µM).
`NS(=O)(=O)c1cc(NC(=O)Cc2ccccc2)ccc1Oc1cccc(Cl)c1` gave a remaining binding of 89% (cell-free assay, competition with immobilised ligand; 1 µM).
The remaining binding of `O=C(c1ccc(Nc2nccc(-c3cc4ccccc4s3)n2)cc1)N1CCC(N2CCCC2)CC1` is reported as 88% (binding, competition with immobilised ligand; 1 µM).
